Results from different studies.
Each line is one published result; the experiments were not run side by side.
PFF0160c: Dihydroorotate dehydrogenase (quinone), mitochondrial (PFF0160c, Plasmodium falciparum, UniProt Q08210)
PARP1: Poly [ADP-ribose] polymerase 1 (PARP1, Homo sapiens, UniProt P09874)
PDE5A: cGMP-specific 3',5'-cyclic phosphodiesterase (PDE5A, Homo sapiens, UniProt O76074)
PPO3: PPO3 (Agaricus bisporus, UniProt C7FF04)
MEP1A: Meprin A subunit alpha (MEP1A, Homo sapiens, UniProt Q16819)
HDAC2: Histone deacetylase 2 (HDAC2, Homo sapiens, UniProt Q92769)
KDM1A: Lysine-specific histone demethylase 1A (KDM1A, Homo sapiens, UniProt O60341)
AURKB: Aurora kinase B (AURKB, Homo sapiens, UniProt Q96GD4)

SMILES	target	test	setting	IC50
CNCCOc1nc2nc(C)cc(Nc3ccc(C(F)(F)F)cc3)n2n1	PFF0160c	enzyme activity, inhibitor	–	> 10000 nM
O=C(NC1CC2(C1)CN(C(=O)c1cc3ccccc3c(=O)[nH]1)C2)c1c[nH]nn1	PARP1	enzyme activity, inhibitor	–	1280 nM
O=C1[C@@H]2Cc3c([nH]c4ccccc34)[C@@H](c3cccnc3)N2C(=O)N1c1ccc(Cl)cc1	PDE5A	enzyme activity, inhibitor, FP	–	1250 nM
Cc1ccc(NC(=O)c2ccc(C)c(C(F)(F)F)c2)cc1C#Cc1nn(C2CCC(O)CC2)c2ncnc(N)c12 (stereo not shown)	Cytoplasmic tyrosine-protein kinase BMX (BMX, Homo sapiens, UniProt P51813)	enzyme activity, inhibitor, radiometric	–	21 nM
COc1ccc(C2=NN(C3CCCCCC3)C(=O)[C@@H]3CC=CC[C@H]23)cc1-c1ccc(C(N)=O)cc1 (relative stereo)	3',5'-cyclic-AMP phosphodiesterase 4A (PDE4A, Homo sapiens, UniProt P27815)	enzyme activity, inhibitor	–	251 nM
O=C(Nc1ccn(Cc2ccc(O)cc2C(F)(F)F)n1)c1c(F)cccc1F	Sodium channel protein type 9 subunit alpha (SCN9A, Homo sapiens, UniProt Q15858)	ion current, inhibitor	–	> 10000 nM
COc1cc(C[C@H]2C(=O)OC[C@@H]2Cc2ccc(OC)c(OC)c2)ccc1O	PDE5A	enzyme activity, inhibitor	–	> 20000 nM
CCN1C(=O)[C@@H]2Cc3c([nH]c4ccccc34)[C@@H](c3ccc(OC)c(OC)c3)N2C1=O	PDE5A	enzyme activity, inhibitor, FP	–	13700 nM
Nc1cc(Nc2ccc(C(F)(F)F)cc2)n2ncnc2n1	PFF0160c	enzyme activity, inhibitor	–	31000 nM
COc1ccc(Nc2nc(N)c(C(=O)c3ccc(OC)c(OC)c3)s2)cc1	Sphingosine kinase 1 (SPHK1, Homo sapiens, UniProt Q9NYA1)	enzyme activity, inhibitor	–	~3000 nM
Nc1nc(N)c(N=Nc2ccccc2[N+](=O)[O-])c(N)n1	PPO3	enzyme activity, inhibitor, absorbance	–	34100 nM
O=C(CCN(Cc1ccc2c(c1)OCO2)Cc1ccc(Cl)cc1F)NO	MEP1A	enzyme activity, inhibitor	–	186 nM
Cc1cc(Nc2ccc(Cl)cc2)n2nc(CN)nc2n1	PFF0160c	enzyme activity, inhibitor	–	> 10000 nM
Cc1ccc(N=Nc2c(N)nc(N)nc2Cl)cc1	PPO3	enzyme activity, inhibitor, absorbance	–	42000 nM
CCC[C@H](NC(=O)C1CN(C)C1)c1ncc(-c2cc3ccccc3nc2OC)[nH]1	HDAC2	enzyme activity, inhibitor, fluorescence	–	750 nM
Cc1cc(Nc2cccc(Cl)c2)n2nc(OCCN)nc2n1	PFF0160c	enzyme activity, inhibitor	–	> 10000 nM
CCOCc1nc(O)c(-c2nnc(Cc3ccc(Cl)cn3)o2)c(O)c1-c1c(OC)cccc1OC	Cannabinoid receptor 1 (CNR1, Homo sapiens, UniProt P21554)	ligand displacement, radioligand	–	> 30000 nM
CN1CCN(c2ccc(Nc3ncc4cc(C#N)c(=O)n(C5CCCC5)c4n3)cc2)CC1	Tyrosine-protein kinase TXK (TXK, Homo sapiens, UniProt P42681)	enzyme activity, inhibitor	–	638 nM
COCCc1nc2nc(C)cc(Nc3cccc(Cl)c3)n2n1	PFF0160c	enzyme activity, inhibitor	–	> 10000 nM
CN(C)CCOc1ccc(-c2nc(-c3ccncc3)c(-c3ccc4c(c3)CC/C4=N\O)[nH]2)cc1	Serine/threonine-protein kinase A-Raf (ARAF, Homo sapiens, UniProt P10398)	enzyme activity, inhibitor	lysate	> 10000 nM
Cc1cc(Nc2cccc(Cl)c2)n2nc(CN(C)C)nc2n1	PFF0160c	enzyme activity, inhibitor	–	> 10000 nM
CCCCc1ccc(-c2ccc(-c3cc(C(=O)O)c4ccc(OC)cc4n3)o2)cc1	Eukaryotic initiation factor 4A-I (EIF4A1, Homo sapiens, UniProt P60842)	ATPase activity, inhibitor, absorbance	–	> 150000 nM

SMILES	target	test	setting	IC50
CC(C)(C)N1C(=O)[C@@H]2Cc3c([nH]c4ccccc34)[C@@H](c3cccnc3)N2C1=O	PDE5A	enzyme activity, inhibitor, FP	–	180 nM
Cc1ccc(C(C)C)cc1NC(=O)COC(=O)/C=C/c1ccc(O)cc1	PPO3	enzyme activity, inhibitor	–	1410 nM
COc1ccc(N=Nc2c(N)nc(N)nc2Cl)cc1	PPO3	enzyme activity, inhibitor, absorbance	–	28000 nM
CCC(=O)CCCCC[C@@H]1NC(=O)[C@H](C)N(C)C(=O)C[C@H](CC(C)C)NC(=O)[C@H](Cc2c[nH]c3ccccc23)NC1=O	HDAC2	enzyme activity, inhibitor	–	40 nM
Cc1ccc(C(C)C)cc1NC(=O)COC(=O)c1ccc(O)c(O)c1	PPO3	enzyme activity, inhibitor	–	11000 nM
COC(=O)[C@H]1Cc2c([nH]c3ccccc23)[C@@H](c2ccc(OC)c(OC)c2)N1C(=O)CCl	PDE5A	enzyme activity, inhibitor, FP	–	> 10000 nM
CCCSc1nc(Sc2nnnn2C)c2nnn(CCc3cccs3)c2n1	KDM1A	enzyme activity, inhibitor, fluorescence	–	339 nM
CC(C)(C)n1nc(-c2cnc3cc(OC4CC4)ccc3c2)c(C(N)=O)c1N	AURKB	cell-free assay, inhibitor	–	> 10000 nM
Cc1cc(Nc2ccc(S(F)(F)(F)(F)F)cc2)n2nc(OCCN(C)C)nc2n1	PFF0160c	enzyme activity, inhibitor	–	> 10000 nM
CCN1CC(=O)N2[C@H](c3ccc(OC)c(OC)c3)c3[nH]c4ccccc4c3C[C@@H]2C1=O	PDE5A	enzyme activity, inhibitor, FP	–	4350 nM
CC1Cc2ccccc2N1C(=O)NCCCCN(C)[C@@H]1Cc2cccc3[nH]c(=O)n(c23)C1 (mixture of isomers)	5-hydroxytryptamine receptor 2A (HTR2A, Homo sapiens, UniProt P28223)	ligand displacement, radioligand	–	4120 nM
CC/C=C\C/C=C\C/C=C\C/C=C\C/C=C\CCCC(=O)O	Deoxyribonuclease-1 (DNASE1, Bos taurus, UniProt P00639)	enzyme activity, inhibitor	–	> 100000 nM
CNCCc1nc2nc(C)cc(Nc3cccc(Cl)c3)n2n1	PFF0160c	enzyme activity, inhibitor	–	> 10000 nM
CCCON(Cc1ccc(C(=O)NO)cc1)C(=O)Nc1ccc(N(C)C)cc1	HDAC2	enzyme activity, inhibitor, fluorescence	–	1140 nM
O=C(CCN(Cc1ccc(Cl)cc1F)Cc1ccc(Cl)c(O)c1F)NO	MEP1A	enzyme activity, inhibitor	–	215 nM
Cc1cnc(-c2ccc(-c3ccc(NC(=O)Nc4c(F)cc(F)cc4F)cc3F)c3c2C(=O)NC3)[nH]1	AURKB	enzyme activity, inhibitor	–	3.7 nM
Cc1ccc(C(C)C)cc1NC(=O)COC(=O)/C=C/c1ccc(Cl)cc1	PPO3	enzyme activity, inhibitor	–	16700 nM
CCCSc1nc(Sc2nnnn2C)c2nnn(CCc3c[nH]c4ccccc34)c2n1	KDM1A	enzyme activity, inhibitor, fluorescence	–	253 nM
CNCCOc1nc2nc(C)cc(Nc3ccc(S(F)(F)(F)(F)F)cc3)n2n1	PFF0160c	enzyme activity, inhibitor	–	> 10000 nM
O=C(O)CCCC(=O)N1CCN(C(=O)c2cc(Cc3n[nH]c(=O)c4ccccc34)ccc2F)CC1	PARP1	enzyme activity, inhibitor	–	6.7 nM
Cc1cnc(Nc2ccc(N3CCN(C)CC3)cc2)nc1Nc1cccc(S(=O)(=O)NC(C)(C)C)c1	AURKB	enzyme activity, inhibitor, mobility shift	–	33 nM
